Data set [1] deals with Human immunodeficiency virus 1. Kind of data set: Antiviral activity against HIV1 NL4-3 infected in human MT4 cells assessed as reduction in viral replication measured on day 3 post infection by luciferase reporter gene assay. It is filed as functional, organism-based. A general note: Reporter assays use an easily measured gene product as a stand-in for the process of interest.

The test system of the next data set is MT4. Kind of data set: Cytotoxicity against human MT4 cells assessed as reduction in cell viability after 3 days by CytoTox-Glo assay. It is filed as cell-based. Conditions: mt4, 72 h. In outline:
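MT4 cells were cultured with various compound concentrations for 3 days. Viability was read by the CytoTox-Glo assay following the manufacturer's protocol. CC50 is the concentration giving a 50% reduction in cell viability.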

Data set [2] in a line: Selectivity index, ratio of CC50 for human MT4 cells to EC50 for HIV1 NL4-3 infected in human MT4 cells. The note with it: read-out: Ratio CC50/EC50. The class given is toxicity, cell-based.
[3] abbreviates: Human immunodeficiency virus 1, NL4-3, MT4, 72 h.

SMILES strings stand for the structures.

As a reminder, the EC50 is the concentration at which the effect is half-maximal. What is called CC50 is the concentration that lowers cell viability or growth by half. For `COc1cc(/C=C/C(=O)OCCCc2ccc(O[C@@H](COC(=O)/C=C/c3ccc(O)c(OC)c3)[C@H](OC)c3ccc(O)c(OC)c3)c(OC)c2)ccc1O` (stereo in doubt; 1a), the EC50 in data set [1] (setting [3]) is 6.3 µM. Further, the CC50 with MT4 (72 h) is 21 µM. Also, the selectivity ratio in data set [2] is 3.3.

Turning to `COc1cc(/C=C/C(=O)OCCCc2ccc(O[C@H](COC(=O)/C=C/c3ccc(O)c(OC)c3)[C@@H](OC)c3ccc(O)c(OC)c3)c(OC)c2)ccc1O` (stereo in doubt; 1b), in data set [1] (setting [3]), the EC50 stood at 5.3 µM. Further, the CC50 in the data set on MT4 (72 h) turned out to be 17 µM. Besides, in data set [2], the selectivity ratio amounted to 3.2.

For the molecule `COc1cc(/C=C/C(=O)OCCCc2ccc(O[C@H](COC(=O)/C=C/c3ccc(O)c(OC)c3)[C@@H](OC)c3ccc(O)c(OC)c3)c(OC)c2)ccc1O` (stereo in doubt; 2a), in data set [1] (mt4), the EC50 is above 10 µM.

`CCOC(=O)/C=C/c1ccc(O)c(OC)c1` [ETHYL FERULATE]: the EC50 in data set [1] (setting [3]) was above 10 µM. In addition, in the data set with MT4, the CC50 is above 10 µM.

For `COc1cc(/C=C/C(=O)O)ccc1O` [FERULATE], the EC50 in data set [1] (setting [3]) was above 10 µM. Besides, the CC50 in the data set with MT4 was above 10 µM.

As for `Cc1cn([C@H]2C[C@H](N=[N+]=[N-])[C@@H](CO)O2)c(=O)[nH]c1=O` [ZIDOVUDINE], the CC50 in the data set on MT4 was above 0.1 µM.

The values above are taken from ChEMBL document CHEMBL3813612, “Carolignans from the Aerial Parts of Euphorbia sikkimensis and Their Anti-HIV Activity” (J Nat Prod, 2016).
